Test results: ChEMBL document CHEMBL1149433, “PABA/NO as an anticancer lead: analogue synthesis, structure revision, solution chemistry, reactivity toward glutathione, and in vitro activity” (J Med Chem, 2006)
Values after ≈ are worked out from the molar mass of the structure shown. Active and inactive are the calls of the source. The calls are words filed in the database; no cut-off is given here.

Legend:
OVCAR-3 [1] = experiment: Cytotoxicity against human ovarian cancer OVACAR3 cell line; assay type: functional; conditions: for CC50: read-out: LC50 (the source's name)
In short: (§1)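 Cells grown 24 h at 37 °C in RPMI 1640 with 5% FBS and 2 mM L-glutamine before dosing. Compounds were diluted from DMSO stocks to 10^-8 to 10^-4 M (five log concentrations) and incubated 48 h. Cells were TCA-fixed and stained with sulforhodamine B, with OD read at 515 nm. GI50, TGI and LC50 come from percent growth versus log concentration curves.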

HL-60 = experiment: Inhibition of human myeloid leukemia HL60 cell viability; assay type: functional, cell-based
NIH3T3 = experiment: Cytotoxicity against mouse embryonic fibroblast NIH3T3 cell line; assay type: functional, cell-based
[2] = Solubility in phosphate buffer at 37 degC; assay type: physicochemical
In short: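 Maximum solubility was measured in 0.1 M phosphate buffer at pH 7.4 and 37 °C.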

HCT-15 [3] = experiment: Cytotoxicity against human colon cancer HCT15 cell line; assay type: functional; conditions: for CC50: read-out: LC50 (the source's name); in short: as §1
LOX IMVI [4] = experiment: Cytotoxicity against human melanoma cancer LOXIMVI cell line; assay type: functional; in short: as §1
CAKI-1 [5] = experiment: Cytotoxicity against human renal cancer CAKI1 cell line; assay type: functional; conditions: for CC50: read-out: LC50 (the source's name); in short: as §1
HCT-15 [6] = experiment: Cytotoxicity against human colon cancer HCT15 cell line at 100 uM; assay type: functional, cell-based; in short: as §1
LOX IMVI [7] = experiment: Cytotoxicity against human melanoma cancer LOXIMVI cell line at 100 uM; assay type: functional, cell-based; in short: as §1
OVCAR-3 [8] = experiment: Cytotoxicity against human ovarian cancer OVACAR3 cell line at 100 uM; assay type: functional, cell-based; in short: as §1
CAKI-1 [9] = experiment: Cytotoxicity against human renal cancer CAKI1 cell line at 100 uM; assay type: functional, cell-based; in short: as §1

Structure (SMILES) | GI50 (OVCAR-3 [1]) | TGI (OVCAR-3 [1]) | CC50 (OVCAR-3 [1]) | IC50 (HL-60) | IC50 (NIH3T3) | solubility [2] | GI50 (HCT-15 [3]) | TGI (HCT-15 [3]) | CC50 (HCT-15 [3]) | LC50 (concentration giving 50% net cell kill) (LOX IMVI [4]) | GI50 (CAKI-1 [5]) | TGI (CAKI-1 [5]) | CC50 (CAKI-1 [5]) | GI50 (LOX IMVI [4]) | TGI (LOX IMVI [4]) | Activity (HCT-15 [6]) | Activity (LOX IMVI [7]) | Activity (OVCAR-3 [8]) | Activity (CAKI-1 [9])
CN(C)/[N+]([O-])=N/Oc1cc(Nc2ccc(C(=O)O)cc2)c([N+](=O)[O-])cc1[N+](=O)[O-] | 5.5 µM | 9 µM | 100 µM | 9.1 µM | 73 µM | > 3000 µM | – | – | – | – | – | – | – | – | – | – | – | – | –
CN(C)/[N+]([O-])=N/Oc1cc(Nc2cccc(C(=O)O)c2)c([N+](=O)[O-])cc1[N+](=O)[O-] | 3.9 µM | 30 µM | 58 µM | – | 80 µM | > 2000 µM | 20 µM | 36 µM | 68 µM | 60 µM | 2.2 µM | 51 µM | > 100 µM | – | – | – | – | – | –
CNc1ccc(C(=O)Oc2cc(O/N=[N+](\[O-])N(C)C)c([N+](=O)[O-])cc2[N+](=O)[O-])cc1 | 2.6 µM | 6.9 µM | 2.6 µM | 6.3 µM | 5.6 µM | < 2 µM | 2 µM | 5.3 µM | 19 µM | – | 1.8 µM | 4 µM | 8.9 µM | 1.9 µM | 4.4 µM | – | – | – | –
CN(c1cccc(C(=O)O)c1)c1cc(O/N=[N+](\[O-])N(C)C)c([N+](=O)[O-])cc1[N+](=O)[O-] | – | – | – | 11.6 µM | 83 µM | 3000 µM (≈ 1260 µg/mL) | – | – | – | – | – | – | – | – | – | inactive | inactive | inactive | inactive
